From ChEMBL document CHEMBL4616636, “A new series of aryl sulfamate derivatives: Design, synthesis, and biological evaluation” (Bioorg Med Chem, 2020) come the findings set out here.

In assay [1] the target is T1, Steryl-sulfatase (Homo sapiens) (UniProt P08842).
T1 sequence (whole entry): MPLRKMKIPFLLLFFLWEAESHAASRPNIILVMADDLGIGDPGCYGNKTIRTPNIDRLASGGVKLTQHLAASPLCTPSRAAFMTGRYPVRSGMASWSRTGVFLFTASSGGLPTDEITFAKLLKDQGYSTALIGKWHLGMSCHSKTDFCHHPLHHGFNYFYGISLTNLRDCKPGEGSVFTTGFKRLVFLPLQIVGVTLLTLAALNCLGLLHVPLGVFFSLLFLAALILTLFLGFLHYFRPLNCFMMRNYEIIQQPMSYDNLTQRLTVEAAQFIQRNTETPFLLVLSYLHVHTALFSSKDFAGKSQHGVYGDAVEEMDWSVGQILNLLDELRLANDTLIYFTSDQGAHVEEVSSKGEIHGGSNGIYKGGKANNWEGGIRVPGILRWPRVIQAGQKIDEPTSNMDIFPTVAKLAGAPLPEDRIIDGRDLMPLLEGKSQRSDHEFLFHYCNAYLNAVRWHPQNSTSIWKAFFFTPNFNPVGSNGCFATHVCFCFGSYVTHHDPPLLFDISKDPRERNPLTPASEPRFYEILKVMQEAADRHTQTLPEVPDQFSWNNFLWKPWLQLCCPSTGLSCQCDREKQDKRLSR
The assay can be described thus: Inhibition of steroid sulfatase in human JEG3 cell lysates at 10 uM using [3H] E1S as substrate after 1 hr by scintillation spectrometry analysis relative to control. Format: cell-free. The note with it: JEG-3. In outline:
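JEG-3 placental choriocarcinoma lysate (125 µg protein/mL) incubated 1 h with inhibitor at 10 µM and [3H]E1S brought to 20 µM with unlabelled E1S. Estrone product extracted into toluene, [14C]E1 used to correct for losses, 3H/14C counted by scintillation. Reported as % inhibition versus untreated control, mean ± SEM, n=3.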

Assay [2] has as its target T2, Steryl-sulfatase (Homo sapiens, UniProt P08842).
T2 sequence (P08842 whole entry): T1 sequence (whole entry)
Kind of assay: Inhibition of steroid sulfatase in human JEG3 cell lysates using [3H] E1S as substrate after 1 hr by scintillation spectrometry analysis. Format: cell-free, JEG-3. In a few lines:
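Estrone taken into toluene, recovery corrected with [14C]E1, scintillation counting. E1S hydrolysed calculated from 3H counts and substrate specific activity, and IC50 derived from the dose-response.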

Assay [3] deals with T2, Steryl-sulfatase. The assay can be described thus: Inhibition of steroid sulfatase in human JEG3 cells using [3H] E1S as substrate incubated for 20 hrs by scintillation spectrometry analysis. Format: cell-based, JEG-3. In a few lines: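 Intact JEG-3 monolayers incubated 20 h at 37 °C in serum-free EMEM with [3H]E1S (5 pmol, 60 Ci/mmol), with or without inhibitor at 10 µM. Estrone in the medium separated from E1S by toluene partition, [14C]estrone used to correct for procedural losses. E1S hydrolysed calculated from scintillation counts.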

The subject of another assay is T47D. Kind of assay: Antiproliferative activity against human T47D cells assessed as reduction in cell proliferation measured after 5 days in presence of estradiol sulfate by crystal violet staining based assay. Type of assay: functional. To be noted: 120 h. In outline:
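T-47D cells kept in EMEM with pyruvate, gentamycin, bicarbonate and 10% FBS at 37 °C, 5% CO2. After 3 days of growth, medium swapped for one with compound, 100 nM estradiol sulfate and 10% charcoal-stripped FBS, then 5 days of incubation. Glutaraldehyde fixation, crystal violet stain, ethanol elution, OD at 578 nm. IC50 reported as mean ± SEM of triplicate assays.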

On to `NS(=O)(=O)Oc1ccc(NC(=O)C2CCCCCC2)cc1`, for which the inhibition in assay [1] was found to be 52.3%.

With `NS(=O)(=O)Oc1ccc(CNC(=O)C23CC4CC(CC(C4)C2)C3)cc1`, the inhibition in assay [1] is -5.3%.

On to `NS(=O)(=O)Oc1ccc(NC(=O)c2ccc(Cl)cc2)cc1`, for which the inhibition in assay [1] was found to be 24.6%.

On to `NS(=O)(=O)Oc1ccc(NC(=O)c2ccccc2)cc1`, for which, in assay [1], the inhibition amounted to 25.4%.

Take `NS(=O)(=O)Oc1ccc2c(ccn2C(=O)C2CCCCC2)c1`: in assay [1], the inhibition was 14.3%.

In the case of `Cc1cc(OS(N)(=O)=O)ccc1NC(=O)C12CC3CC(CC(C3)C1)C2`, the inhibition in assay [1] amounted to 58.5%.

Take `NS(=O)(=O)Oc1ccc(NC(=O)NC23CC4CC(CC(C4)C2)C3)cc1`: in assay [1], the inhibition is 5.32%.

As to `NS(=O)(=O)Oc1ccc2c(ccn2C(=O)C23CC4CC(CC(C4)C2)C3)c1`, the inhibition in assay [1] was 63.4%.

As for `NS(=O)(=O)Oc1ccc(NC(=O)C2CCCC2)cc1`, in assay [1], the inhibition is 62%.

For `NS(=O)(=O)Oc1ccc(NC(=O)c2cccnc2)cc1`, the inhibition in assay [1] came to 12.9%.

For `NS(=O)(=O)Oc1ccc(C(=O)NC23CC4CC(CC(C4)C2)C3)cc1`, in assay [1], the inhibition was 90%.

As to `NS(=O)(=O)Oc1ccc(C(=O)NC23CC4CC(CC(C4)C2)C3)cc1Cl`, the results for the half-inhibitory concentration (IC50) on Steryl-sulfatase [2], at Steryl-sulfatase [3] and in the assay on T47D were 25.8 nM, 150 nM and 1040 nM, respectively. Moreover, the inhibition in assay [1] worked out at 98.3%.

In the case of `NS(=O)(=O)Oc1ccc(NC(=O)c2ccc3ccccc3c2)cc1`, the inhibition in assay [1] turned out to be 53.6%.

In the case of `NS(=O)(=O)Oc1ccc(NC(=O)C23CC4CC(CC(C4)C2)C3)cc1Cl`, in assay [1], the inhibition turned out to be 88.6%.

For `NS(=O)(=O)Oc1ccc(NC(=O)C23CC4CC(CC(C4)C2)C3)cc1Br`, the inhibition in assay [1] worked out at 82.7%.

Turning to `NS(=O)(=O)Oc1ccc2c3c(c(=O)oc2c1)CCCCC3` [IROSUSTAT], the IC50 with T47D amounted to 920 nM.

`NS(=O)(=O)Oc1ccc(NC(=O)C23CC4CC(CC(C4)C2)C3)cc1F`: in assay [1], the inhibition was found to be 86.3%.

On to `CN(C(=O)C12CC3CC(CC(C3)C1)C2)c1ccc(OS(N)(=O)=O)cc1`, for which the inhibition in assay [1] came to 61%.

As for `NS(=O)(=O)Oc1ccc(NC(=O)C23CC4CC(CC(C4)C2)C3)cc1`, the IC50 was 110 nM against Steryl-sulfatase [2], 13.6 nM against Steryl-sulfatase [3] and 5780 nM with T47D. For the same compound, the inhibition in assay [1] was found to be 93.9%.

In the case of `NS(=O)(=O)Oc1ccc(C(=O)NC23CC4CC(CC(C4)C2)C3)cc1Br`, the IC50 against Steryl-sulfatase [2] worked out at 74.1 nM; with T47D, 4670 nM. Besides, in assay [1], the inhibition turned out to be 94.6%.

As for `NS(=O)(=O)Oc1ccc(C(=O)NC23CC4CC(CC(C4)C2)C3)cc1F`, the half-maximal inhibitory concentration (IC50) was 67.7 nM against Steryl-sulfatase [2] and 3400 nM in the assay with T47D. Also, the inhibition in assay [1] came out at 97.2%.

Regarding `COc1ccc(C(=O)Nc2ccc(OS(N)(=O)=O)cc2)cc1`, the inhibition in assay [1] stood at 72.7%.
